Blank lines part the entries; values can stand above or below the compound they belong to. Active and inactive are the calls of the source. No cut-off for these calls is given here.
Legend:
PBMC [1] = experiment: Reduction of CCR5 density on human sPBMC at 0.1 to 1 nM after 6 days by quantitative fluorescence-activated cell sorting; assay type: functional, cell-based
Method in brief: (§1)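 PBMCs cultured 6 days with IL-2 and RAPA. Blocked 30 min at room temperature (PBS with 2% human serum, 5% horse serum, 0.1% azide), then stained 30 min with PE antibodies. Surface molecules per cell from FL-2 by Quantibrite-PE bead regression, PE/antibody ratio 1:1. Means ± SD from seven donors; Student's t test versus untreated.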

PBMC [2] = experiment: Reduction of CXCR4 density on human PBMC at 0.1 to 1 nM after 6 days by quantitative fluorescence-activated cell sorting; assay type: functional, cell-based; method in brief: as §1
PBMC [3] = experiment: Reduction of CD4 density on human PBMC at 1 nM after 6 days by quantitative fluorescence-activated cell sorting; assay type: functional; design: scale not given: the % may be the effect or the level left; method in brief: as §1
[4] = tested on: Human immunodeficiency virus 1; experiment: Antiviral activity against HIV1 ADA in human PBMC assessed as reduction of p24 antigen levels after 4 days of infection; assay type: functional, organism-based
Method in brief: (§2)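 PBMCs cultured 6 days with IL-2 (100 U/ml) plus RAPA, then exposed 2 h to HIV-1 ADA (R5) or IIIb (X4) at MOI 0.001, washed three times with PBS, and kept in IL-2 medium with drugs. p24 in supernatant by ELISA on day 4 after infection. Means ± SD of independent experiments.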

[5] = tested on: Human immunodeficiency virus 1; experiment: Antiviral activity against HIV1 R5 assessed as inhibition of cell-cell fusion between R5-envelope expressing HEK293T cells and CD8 depleted human PBMCs pretreated for 6 days; assay type: functional, organism-based; conditions: Human immunodeficiency virus 1, R5, HEK-293T
Method in brief: (§3)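 Target cells were CD8-depleted PBMCs pretreated 6 days with RAPA and labeled with calcein-AM. Effectors were 293T cells transfected with JRFL (R5) or HXB2 (X4) Env plus Rev, loaded with CMTMR on day 2. Cells cocultured 1:3 ± T-20 for 2.5 h at 37°C in HEPES-DMEM pH 7.2 with BSA 1 mg/ml. Double-positive cells scored by microscopy, ≥100 cells, normalized to no-T-20 fusion. EC50 from F = 100/(1 + Ci/EC50).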

[6] = tested on: Human immunodeficiency virus 1; experiment: Antiviral activity against HIV1 X4 assessed as inhibition of cell-cell fusion between X4-envelope expressing HEK293T cells and CD8 depleted human PBMCs pretreated for 6 days; assay type: functional, organism-based; conditions: Human immunodeficiency virus 1, X4, HEK-293T; method in brief: as §3
[7] = tested on: Human immunodeficiency virus 1; experiment: Antiviral activity against HIV1 ADA in human PBMC assessed as reduction of p24 antigen levels; assay type: functional, organism-based; conditions: Human immunodeficiency virus 1, ADA; method in brief: as §2
[8] = tested on: Human immunodeficiency virus 1; experiment: Antiviral activity against HIV1 R5 in human PBMC assessed as fractional inhibition of viral replication at 0.125 nM; assay type: functional
Method in brief: (§4)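 Fixed-ratio combination in PBMC p24 infectivity assays (RAPA pretreatment, MOI 0.001, p24 ELISA day 4). Each drug tested alone in twofold dilutions, RAPA 0.125–2 nM and T-20 2.5–40 nM, and in a 1/20 RAPA/T-20 molar ratio. Median-effect (Chou) analysis gave Dm, m, r, combination index and dose reduction index.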

[9] = tested on: Human immunodeficiency virus 1; experiment: Antiviral activity against HIV1 R5 in human PBMC assessed as fractional inhibition of viral replication at 0.250 nM; assay type: functional; method in brief: as §4
[10] = tested on: Human immunodeficiency virus 1; experiment: Antiviral activity against HIV1 R5 in human PBMC assessed as fractional inhibition of viral replication at 0.5 nM; assay type: functional; method in brief: as §4
[11] = tested on: Human immunodeficiency virus 1; experiment: Antiviral activity against HIV1 R5 in human PBMC assessed as fractional inhibition of viral replication at 1 nM; assay type: functional; method in brief: as §4
[12] = tested on: Human immunodeficiency virus 1; experiment: Antiviral activity against HIV1 R5 in human PBMC assessed as fractional inhibition of viral replication at 2 nM; assay type: functional; method in brief: as §4
[13] = tested on: Human immunodeficiency virus 1; experiment: Antiviral activity against HIV1 R5 in human PBMC assessed as fractional inhibition of viral replication; assay type: functional, organism-based; conditions: Human immunodeficiency virus 1, R5; method in brief: as §4
PBMC [14] = experiment: Effect on cell viability of human PBMC at 0.03 to 1 nM after 14 days by trypan blue staining; assay type: cell-based; conditions: 336 h, 0.001 µM
Method in brief: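 PBMCs cultured with IL-2 and RAPA for 14 days; viability by trypan blue staining. Means ± SD from seven donors.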

PBMC [15] = experiment: Effect on cell viability of human PBMC pretreated for 14 days by trypan blue staining; conditions: 336 h
[16] = tested on: Human immunodeficiency virus 1; experiment: Antiviral activity against HIV1 X4 in human PBMC assessed as reduction of p24 antigen levels; assay type: functional, organism-based; conditions: Human immunodeficiency virus 1, X4; method in brief: as §2
[17] = tested on: Human immunodeficiency virus 1; experiment: Antiviral activity against HIV1 R5 in human PBMC assessed as fractional inhibition of viral replication at 2.5 nM; assay type: functional; method in brief: as §4
[18] = tested on: Human immunodeficiency virus 1; experiment: Antiviral activity against HIV1 R5 in human PBMC assessed as fractional inhibition of viral replication at 5 nM; assay type: functional; method in brief: as §4
[19] = tested on: Human immunodeficiency virus 1; experiment: Antiviral activity against HIV1 R5 in human PBMC assessed as fractional inhibition of viral replication at 10 nM; assay type: functional; method in brief: as §4
[20] = tested on: Human immunodeficiency virus 1; experiment: Antiviral activity against HIV1 R5 in human PBMC assessed as fractional inhibition of viral replication at 20 nM; assay type: functional; method in brief: as §4
[21] = tested on: Human immunodeficiency virus 1; experiment: Antiviral activity against HIV1 R5 in human PBMC assessed as fractional inhibition of viral replication at 40 nM; assay type: functional; method in brief: as §4

EC50 [5]: 0.1 nM
EC50 [6]: 1.3 nM
EC50 [7]: 0.15 nM
EC50 [13]: 0.18 nM
Compound: CO[C@H]1C[C@@H]2CC[C@@H](C)[C@@](O)(O2)C(=O)C(=O)N2CCCC[C@H]2C(=O)O[C@H]([C@H](C)C[C@@H]2CC[C@@H](O)[C@H](OC)C2)CC(=O)[C@H](C)/C=C(\C)[C@@H](O)[C@@H](OC)C(=O)[C@H](C)C[C@H](C)/C=C/C=C/C=C/1C [SIROLIMUS]
Activity (PBMC [1]): Active
Activity (PBMC [2]): inactive
Activity (PBMC [3]): 15%
Activity [4]: Active
Activity [8]: 0.34
Activity [9]: 0.66
Activity [10]: 0.78
Activity [11]: 0.85
Activity [12]: 0.92
Activity (PBMC [14]): Non-toxic
Activity (PBMC [15]): Non-toxic

Compound: enfuvirtide
EC50 [7]: 10 nM
EC50 [16]: 2.5 nM
Activity [17]: 0.23
Activity [18]: 0.24
Activity [19]: 0.5
Activity [20]: 0.57
Activity [21]: 0.73
EC50 [13]: 12.9 nM

Reference: ChEMBL document CHEMBL1157364, “Rapamycin reduces CCR5 density levels on CD4 T cells, and this effect results in potentiation of enfuvirtide (T-20) against R5 strains of human immunodeficiency virus type 1 in vitro” (Antimicrob Agents Chemother, 2007)
